In ChEMBL document CHEMBL5154669, “G-Quadruplex DNA as a Target in Pathogenic Bacteria: Efficacy of an Extended Naphthalene Diimide Ligand and Its Mode of Action” (J Med Chem, 2022):
Values after ≈ are worked out from the molar mass of the structure shown. Active and inactive are the calls of the source. The calls are words filed in the database; no cut-off is given here. Where a SMILES comes first, the peptide text is derived from it. Bridges are numbered along the chain shown (N, C = ends). [ ]: non-standard residue; d: D form. The star is where a group is joined. X1 = CC[C@H](C)CCCCC(=O)*; Orn = NCCC[C@H](N)C(=O)O; Dab = NCC[C@H](N)C(=O)O

How the values were obtained:
Enterococcus faecium [1] = assay: Bacteriolytic activity against Enterococcus faecium LMG 16003 incubated for 2 hrs; type: functional, organism-based
Outline: (§1)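 Cultures grown 20 h were washed three times in HEPES with 5% glucose, adjusted to OD600 0.5 and exposed at 37 °C. OD600 was followed every 15 min for 2 h. Controls for E. coli were polymyxin B (2 μM) and erythromycin (32 μM). Controls for Gram-positive strains were gramicidin S (2 μM) and chloramphenicol (16 μM). Cells were then spotted on cMHB agar, 20 h, 37 °C, in triplicate.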

Bacillus cereus [2] = assay: Bacteriolytic activity against Bacillus cereus ATCC 10987 incubated for 2 hrs; type: functional, organism-based; outline: as §1
Staphylococcus aureus [3] = assay: Bacteriolytic activity against Staphylococcus aureus LMG 8224 incubated for 2 hrs; type: functional, organism-based; outline: as §1
Escherichia coli [4] = assay: Bacteriolytic activity against Escherichia coli LMG 8223 incubated for 2 hrs; type: functional, organism-based; outline: as §1
Enterococcus faecium [5] = assay: Antibacterial activity against Enterococcus faecium LMG 11423 assessed as inhibition of bacterial growth incubated for 20 hrs by CLSI based broth microdilution method; settings: LMG 11423, 20 h
DNA [6] = assay: Stabilization of Staphylococcus aureus in G-quadruplex DNA GGA AGG AGG GGT GAC AGG G assessed as change in melting temperature at 10 uM incubated for 16 hrs by […]; type: nucleic-acid assay
Outline: (§2)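 Readout was CD melting, not FRET: 2.5 μM oligonucleotide in 10 mM lithium cacodylate pH 7.4 with KCl set per sequence (initial Tm 60-70 °C). Annealed 95 °C 5 min, cooled to room temperature over 4 h, then ligand 10 μM (4 equiv) equilibrated 16 h at 20 °C. Ellipticity at 260 nm tracked every 0.1 °C, 20-95 °C at 5 °C/min; Tm by van't Hoff two-state fit.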

DNA [7] = assay: Stabilization of Escherichia coli in G-quadruplex DNA GGG GCG GGG TGG GTT GG assessed as melting temperature at 10 uM incubated for 16 hrs by FRET method; type: nucleic-acid assay
Enterococcus faecalis [8] = assay: Antibacterial activity against Enterococcus faecalis LMG 08222 assessed as inhibition of bacterial growth incubated for 20 hrs by CLSI based broth microdilution method; type: functional
Outline: (§3)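 Broth microdilution in cation-adjusted Mueller-Hinton broth following CLSI guidelines. DMSO stocks were at 10 mM; compounds were twofold serially diluted over 128 to 2 μM. The inoculum was at 5 × 10⁵, prepared from colonies grown 20 h at 37 °C and adjusted to 0.5 McFarland. Plates ran 20 h at 37 °C with OD600 read-out. MIC was the lowest concentration inhibiting visible growth, in triplicate.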

Bacillus cereus [9] = assay: Antibacterial activity against Bacillus cereus ATCC 10987 assessed as inhibition of bacterial growth incubated for 20 hrs by CLSI based broth microdilution method; type: functional; outline: as §3
Salmonella enterica = assay: Antibacterial activity against Salmonella enterica LMG 07233 assessed as inhibition of bacterial growth incubated for 20 hrs by CLSI based broth microdilution method; type: functional; outline: as §3
Staphylococcus aureus [10] = assay: Antibacterial activity against Staphylococcus aureus LMG 10147 assessed as inhibition of bacterial growth incubated for 20 hrs by CLSI based broth microdilution method; type: functional; outline: as §3
Acinetobacter baumannii = assay: Antibacterial activity against Acinetobacter baumannii LMG 01041 assessed as inhibition of bacterial growth incubated for 20 hrs by CLSI based broth microdilution method; type: functional; outline: as §3
Enterobacter cloacae = assay: Antibacterial activity against Enterobacter cloacae LMG 02783 assessed as inhibition of bacterial growth incubated for 20 hrs by CLSI based broth microdilution method; type: functional; outline: as §3
DNA [11] = assay: Stabilization of Escherichia coli in G-quadruplex DNA GGT GGG GAG GGG TAA GGG G assessed as melting temperature at 10 uM incubated for 16 hrs by […]; type: nucleic-acid assay; outline: as §2
Klebsiella aerogenes = assay: Antibacterial activity against Enterobacter aerogenes LMG 02094 assessed as inhibition of bacterial growth incubated for 20 hrs by CLSI based broth microdilution method; type: functional; outline: as §3
Staphylococcus aureus [12] = assay: Antibacterial activity against Staphylococcus aureus LMG 8224 assessed as inhibition of bacterial growth incubated for 20 hrs by CLSI based broth microdilution method; type: functional; outline: as §3
Bacillus cereus [13] = assay: Antibacterial activity against Bacillus cereus ATCC 14579 assessed as inhibition of bacterial growth incubated for 20 hrs by CLSI based broth microdilution method; type: functional; outline: as §3
DNA [14] = assay: Stabilization of Escherichia coli in G-quadruplex DNA GGG GGA GGA GGA CGG GGG assessed as melting temperature at 10 uM incubated for 16 hrs by […]; type: nucleic-acid assay; outline: as §2
DNA [15] = assay: Stabilization of Staphylococcus aureus in G-quadruplex DNA GGA AGG AGG GGT GAC AGG G assessed as melting temperature at 10 uM incubated for 16 hrs […]; type: nucleic-acid assay; outline: as §2
Enterococcus faecium [16] = assay: Antibacterial activity against Enterococcus faecium LMG 16003 assessed as inhibition of bacterial growth incubated for 20 hrs by CLSI based broth microdilution method; type: functional; outline: as §3
Klebsiella pneumoniae = assay: Antibacterial activity against Klebsiella pneumoniae LMG 20218 assessed as inhibition of bacterial growth incubated for 20 hrs by CLSI based broth microdilution method; type: functional; outline: as §3
DNA [17] = assay: Stabilization of Staphylococcus aureus in G-quadruplex DNA GGGTTTGGGGCGGCGGTTGG assessed as change in melting temperature at 10 uM incubated for 16 hrs by FRET method; type: nucleic-acid assay
Enterococcus faecalis [18] = assay: Antibacterial activity against Enterococcus faecalis LMG 16216 assessed as inhibition of bacterial growth incubated for 20 hrs by CLSI based broth microdilution method; type: functional; outline: as §3
[19] = test system: Staphylococcus epidermidis; assay: Antibacterial activity against Staphylococcus epidermidis Tu3298 assessed as inhibition of bacterial growth incubated for 20 hrs by CLSI based broth microdilution method; type: functional; outline: as §3
Enterococcus faecalis [20] = assay: Antibacterial activity against Enterococcus faecalis V583 assessed as inhibition of bacterial growth incubated for 20 hrs by CLSI based broth microdilution method; type: functional; outline: as §3
DNA [21] = assay: Stabilization of Escherichia coli in G-quadruplex DNA GGG GGA GGA GGA CGG GGG assessed as change in melting temperature at 10 uM incubated for 16 hrs by FRET method; type: nucleic-acid assay; settings: in the assay text read “by CD melting method” for “by FRET method”; outline: as §2
DNA [22] = assay: Stabilization of Staphylococcus aureus in G Quadruplex DNA GGGGCTAATTGGGGCTGGTGG assessed as change in melting temperature at 10 uM incubated for 16 hrs by […]; type: nucleic-acid assay; outline: as §2
DNA [23] = assay: Stabilization of Escherichia coli in G-quadruplex DNA GGG GCG GGG TGG GTT GG assessed as change in melting temperature at 10 uM incubated for 16 hrs by CD melting method
DNA [24] = assay: Stabilization of Escherichia coli in G-quadruplex DNA GGT GGG GAG GGG TAA GGG G assessed as change in melting temperature at 10 uM incubated for 16 hrs by FRET method; type: nucleic-acid assay; settings: in the assay text read “by CD melting method” for “by FRET method”; outline: as §2
DNA [25] = assay: Stabilization of Staphylococcus aureus in G Quadruplex DNA GGGGCTAATTGGGGCTGGTGG assessed as melting at 10 uM incubated for 16 hrs temperature by […]; type: nucleic-acid assay; outline: as §2
Pseudomonas aeruginosa = assay: Antibacterial activity against Pseudomonas aeruginosa LMG 6395 assessed as inhibition of bacterial growth incubated for 20 hrs by CLSI based broth microdilution method; type: functional; outline: as §3
Staphylococcus aureus [26] = assay: Antibacterial activity against Staphylococcus aureus LMG 15975 assessed as inhibition of bacterial growth incubated for 20 hrs by CLSI based broth microdilution method; type: functional; outline: as §3
Escherichia coli [27] = assay: Antibacterial activity against Escherichia coli LMG 8223 assessed as inhibition of bacterial growth incubated for 20 hrs by CLSI based broth microdilution method; type: functional; outline: as §3
DNA [28] = assay: Stabilization of Staphylococcus aureus in G-quadruplex DNA GGGTTTGGGGCGGCGGTTGG assessed as melting temperature at 10 uM incubated for 16 hrs by […]; type: nucleic-acid assay; outline: as §2

CC[C@H](C)CCCCC(=O)N[C@@H](CCN)C(=O)N[C@H](C(=O)N[C@@H](CCN)C(=O)N[C@H]1CCNC(=O)[C@H]([C@@H](C)O)NC(=O)[C@H](CCN)NC(=O)[C@H](CCN)NC(=O)[C@H](CC(C)C)NC(=O)[C@@H](Cc2ccccc2)NC(=O)[C@H](CCN)NC1=O)[C@@H](C)O (X1-[Dab]T[Dab][Dab][Dab][dF]L[Dab][Dab]T; lactam 4-C)
Activity (Enterococcus faecium [1]): Active
Activity (Bacillus cereus [2]): Active
Activity (Staphylococcus aureus [3]): Active
Activity (Escherichia coli [4]): Active

CCCNc1cc2c3c(ccc4c3c1C(=O)N(CCCN(C)C)C4=O)C(=O)N(CCCN(C)C)C2=O
MIC (Enterococcus faecium [5]): 16 µM (≈ 7.9 µg/mL)
ΔTm (DNA [6]): 12 °C
Tm (DNA [7]): 78 °C
MIC (Enterococcus faecalis [8]): 64 µM (≈ 31.6 µg/mL)
MIC (Bacillus cereus [9]): 64 µM (≈ 31.6 µg/mL)
MIC (Salmonella enterica): > 128 µM
MIC (Staphylococcus aureus [10]): 128 µM (≈ 63.2 µg/mL)
MIC (Acinetobacter baumannii): 64 µM (≈ 31.6 µg/mL)
MIC (Enterobacter cloacae): > 128 µM
Tm (DNA [11]): 72.2 °C
MIC (Klebsiella aerogenes): 64 µM (≈ 31.6 µg/mL)
MIC (Staphylococcus aureus [12]): 128 µM (≈ 63.2 µg/mL)
MIC (Bacillus cereus [13]): 64 µM (≈ 31.6 µg/mL)
Tm (DNA [14]): 92.8 °C
Tm (DNA [15]): 76.2 °C
MIC (Enterococcus faecium [16]): 16 µM (≈ 7.9 µg/mL)
MIC (Klebsiella pneumoniae): > 128 µM
ΔTm (DNA [17]): 14.9 °C
MIC (Enterococcus faecalis [18]): 32 µM (≈ 15.8 µg/mL)
MIC [19]: 128 µM (≈ 63.2 µg/mL)
MIC (Enterococcus faecalis [20]): 32 µM (≈ 15.8 µg/mL)
ΔTm (DNA [21]): 22.8 °C
ΔTm (DNA [22]): 16.6 °C
ΔTm (DNA [23]): 14.3 °C
ΔTm (DNA [24]): 12.2 °C
Tm (DNA [25]): 77.6 °C
MIC (Pseudomonas aeruginosa): > 128 µM
MIC (Staphylococcus aureus [26]): 128 µM (≈ 63.2 µg/mL)
MIC (Escherichia coli [27]): > 128 µM
Tm (DNA [28]): 74.3 °C

CC(C)C[C@@H]1NC(=O)[C@H](CCCN)NC(=O)[C@H](C(C)C)NC(=O)[C@@H]2CCCN2C(=O)[C@@H](Cc2ccccc2)NC(=O)[C@H](CC(C)C)NC(=O)[C@H](CCCN)NC(=O)[C@H](C(C)C)NC(=O)[C@@H]2CCCN2C(=O)[C@@H](Cc2ccccc2)NC1=O (cyclo(V[Orn]L[dF]PV[Orn]L[dF]P))
Activity (Enterococcus faecium [1]): Active
Activity (Bacillus cereus [2]): Active
Activity (Staphylococcus aureus [3]): Active
Activity (Escherichia coli [4]): Active
